# High-throughput results deposited in PubChem BioAssay by Johns Hopkins Ion Channel Center.
# TRPC6 activator = activators of mouse TRPC6 channel. Q61143. HEK293-TRPC6 membrane potential dye fluorescence; stronger effect = higher value. B-score at 10 µM. actives 0.13% (n = 310,000). AID 2550;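 active = B-score of the integrated fluorescence ratio above library mean plus 3 SD, and starting fluorescence ratio within library mean plus 5 SD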;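 also: higher score means more depolarization so channel activation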
# TRPC6 inh = mouse TRPC6 channel inhibition; B-score at 10 µM; actives 1.1% (n = 310,000); HEK293-TRPC6, membrane potential dye, ACh-evoked depolarization; stronger effect = lower value; Q61143;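 active = B-score under library mean minus 3 SD, initial fluorescence not abnormally high, positive integrated signal ratio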;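 also: B-score derived from integrated fluorescence ratio over the kinetic read; more negative B-score means stronger inhibition of depolarization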
# TRPC4 agonist = activators of mouse TRPC4 channel; Q9QUQ5; HEK293 TRPC4beta/mu-opioid, Fluo4 calcium fluorescence; stronger effect = higher value; B-score at 10 µM; actives 0.49% (n = 310,000);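 active = B-score above 5 SD of library B-scores, and initial fluorescence ratio not above library mean plus 5 SD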;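 also: positive B-score marks a calcium rise read as TRPC4 activation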
# Target sequence (Q9QUQ5 whole entry, looked up): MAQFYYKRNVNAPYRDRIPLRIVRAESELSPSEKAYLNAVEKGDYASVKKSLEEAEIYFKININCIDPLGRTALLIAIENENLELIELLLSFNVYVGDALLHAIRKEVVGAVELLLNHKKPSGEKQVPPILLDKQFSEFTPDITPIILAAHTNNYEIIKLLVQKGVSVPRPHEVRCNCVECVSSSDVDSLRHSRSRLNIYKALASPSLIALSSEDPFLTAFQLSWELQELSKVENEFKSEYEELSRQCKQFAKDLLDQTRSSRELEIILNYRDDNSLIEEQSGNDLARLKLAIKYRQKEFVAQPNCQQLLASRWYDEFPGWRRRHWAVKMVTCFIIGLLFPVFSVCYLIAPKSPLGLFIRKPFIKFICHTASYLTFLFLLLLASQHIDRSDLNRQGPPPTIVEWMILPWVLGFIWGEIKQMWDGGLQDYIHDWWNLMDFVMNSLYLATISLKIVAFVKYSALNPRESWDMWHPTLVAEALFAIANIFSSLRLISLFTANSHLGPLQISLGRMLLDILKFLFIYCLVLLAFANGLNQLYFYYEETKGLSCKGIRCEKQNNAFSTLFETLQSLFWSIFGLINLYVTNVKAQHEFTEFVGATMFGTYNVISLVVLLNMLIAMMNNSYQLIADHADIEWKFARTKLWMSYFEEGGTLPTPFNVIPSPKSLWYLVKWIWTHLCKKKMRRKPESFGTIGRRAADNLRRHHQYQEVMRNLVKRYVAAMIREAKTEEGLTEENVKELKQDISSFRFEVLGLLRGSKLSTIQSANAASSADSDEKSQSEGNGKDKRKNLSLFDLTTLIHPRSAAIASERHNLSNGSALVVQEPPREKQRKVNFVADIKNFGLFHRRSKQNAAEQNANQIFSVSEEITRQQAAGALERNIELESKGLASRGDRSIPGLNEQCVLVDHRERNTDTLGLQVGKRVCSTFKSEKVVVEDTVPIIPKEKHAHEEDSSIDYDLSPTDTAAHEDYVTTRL
#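 Test system: HEK293 cells stably co-expressing mouse TRPC4beta and mu-opioid receptor | Schedule: Fluo4 dye loading 45 min at room temperature, 110 s recording | Measured by: Kinetic Fluo4 calcium fluorescence, 5 s baseline at 1 Hz | Evaluation: B score of integrated ratio | Controls: Buffer (low) and maximal DAMGO (high)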
# TRPC4 PAM = allosterically enhances the mouse TRPC4 cation channel. actives 0.42% (n = 310,000). AID 2227. B-score at 10 µM. HEK293 TRPC4beta/mu-opioid, DAMGO EC20, Fluo-4 Ca2+ flux; stronger effect = higher value;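 active = B-score of calcium response area above 5 SD of library B-scores, with initial fluorescence ratio within 5 SD of library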;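 also: B-score of integrated fluorescence ratio over time as area under calcium response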
# TRPC4 block = inhibitors of mouse TRPC4 channel. Q9QUQ5. HEK293 TRPC4beta/mu-opioid, DAMGO-evoked Fluo4 calcium flux; stronger effect = lower value. B-score at 10 µM. actives 0.39% (n = 300,000). AID 2247;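 active = B-score over 3 SD under the library average, no early fluorescence shift, positive overall ratio signal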
#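 test system = HEK293 cells with stable TRPC4beta plus mu-opioid receptor expression | detection = Fluo4 Ca2+ flux fluorescence | read-out = integrated fluorescence ratio relative to baseline, converted to per-well B score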
# TRPC4 sel inh 2 = second selectivity test of TRPC6 inhibitors: effect on mouse TRPC4; shares compounds with TRPC6 inh; HEK293 TRPC4/MOR, membrane potential dye fluorescence; channel activated by saturating DAMGO dose; inhibition, % at 10 µM; actives 42% (n = 920); AID 2776;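 active = compounds whose fluorescence signal differed from control wells by over 3 SD, either direction, in both duplicate plates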
# TRPC4 spec = mouse TRPC4 off-target activity of TRPC6 inhibitors; shares compounds with TRPC6 inh; HEK293 TRPC4/mu-opioid, membrane potential fluorescence; activity change, negative = inhibition, % at 10 µM; actives 61% (n = 920); AID 2777;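 active = rise or fall in signal beyond 3 SD of buffer-only wells in both replicate plates, either sign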;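 also: integrated kinetic ratio of fluorescence range over baseline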
# HEK293 MPD ctr 2-1 = second counter-screen for TRPC6 inhibitors: parental HEK293 cells; shares compounds with TRPC6 inh; parental HEK293 membrane potential dye fluorescence; maximal acetylcholine challenge after compound addition; signal change vs control, % at 10 µM; actives 31% (n = 920);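 active = membrane potential signal moving either way by over 3 SD of the maximum-effect control, in both duplicate plates, meaning non-specific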
# HEK293 MPD ctr-1 = counter-screen for TRPC6 inhibitors: effect in parental HEK293 cells; actives 60% (n = 920); membrane potential signal change, % at 10 µM; shares compounds with TRPC6 inh; parental HEK293 membrane potential dye fluorescence;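 active = membrane potential signal shifting up or down by more than 3 SD of buffer-only wells, on both duplicate plates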
# HEK293 MPD ctr-2 = checks TRPC6 modulator effects in parental HEK293 cells | shares compounds with TRPC6 inh | membrane potential dye fluorescence | membrane potential signal change, % at 10 µM | actives 51% (n = 2,400) | AID 488924;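 active = membrane potential signal moves up or down beyond 5 SD from buffer-only wells, on both duplicate plates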
# HEK293 MPD ctr 2-2 = parental HEK293 nonspecific activity of TRPC6 modulators, second screen. membrane potential dye fluorescence; after compound, maximal acetylcholine stimulation. actives 14% (n = 2,400). inhibition, % at 10 µM. shares compounds with TRPC6 inh. AID 488926;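 active = membrane potential signal drops by more than 5 SD from the mean control signal, in both duplicate plates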;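 also: plate controls were acetylcholine ECmax control wells for no effect and buffer only wells for full effect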
# TRPC4 ctr mod = selectivity of TRPC6 modulators against mouse TRPC4; shares compounds with TRPC6 inh; HEK293 TRPC4/mu-opioid, membrane potential fluorescence; percent change from control (negative = decrease, positive = increase), % at 10 µM; actives 69% (n = 2,400);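 active = membrane potential signal moved up or down beyond 5 SD of buffer control wells, in both duplicate plates, actives on both sides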;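 also: plate controls were assay buffer wells for no effect and DAMGO maximal-effect wells for full effect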
# TRPC4/MOR inh 2 = second selectivity test of TRPC6 modulators against mouse TRPC4. shares compounds with TRPC6 inh. HEK293 TRPC4/mu-opioid, membrane potential dye fluorescence; stimulated with maximal-effect DAMGO. inhibition, % at 10 µM. actives 55% (n = 2,400). AID 488928;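 active = drop in membrane potential signal beyond 5 SD of the control wells in both duplicate plates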;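 also: TRPC4 counter screen for TRPC6 hits run under conditions tuned for TRPC6 not TRPC4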
# TRPC6 inh conf = mouse TRPC6 inhibitor confirmation | AID 488960 | HEK293-TRPC6, membrane potential dye, ACh-evoked depolarization | actives 43% (n = 3,300) | shares compounds with TRPC6 inh | inhibition, % at 10 µM;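 active = fluorescence ratio falls more than 5 SD below the full-stimulation control mean, in both duplicate runs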;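 also: integrated fluorescence ratio of peak minus minimum over baseline after agonist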
# TRPC6 act confirm = mouse TRPC6 activator confirmation; shares compounds with TRPC6 inh; HEK293-TRPC6 membrane potential dye fluorescence, FDSS; activation, % at 10 µM; actives 11% (n = 2,800);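 active = ratio signal rise beyond 5 SD above unstimulated control wells' mean, seen in both duplicate runs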;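 also: plate controls were buffer EC0 wells for no effect and acetylcholine ECmax response for full effect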
# Numbers without * were called inactive; i = inactive; . = not tested or not shown. This is a sample that favours compounds with a hit; in the whole collection about 2.3% have one here.
SMILES,TRPC6 activator,TRPC6 inh,TRPC4 agonist,TRPC4 PAM,TRPC4 block,HEK293 MPD ctr-2,HEK293 MPD ctr 2-2,TRPC4 ctr mod,TRPC4/MOR inh 2,TRPC6 inh conf,TRPC6 act confirm,others
CC(C)(CNc1ccc(C(F)(F)F)cc1[N+](=O)[O-])N1CCOCC1,i,i,i,i,i,.,.,.,.,.,.,
CCc1ccc(CNc2ccc3c(c2)ncn3C)cc1,i,-6.3*,i,i,i,i,i,-14%*,61%*,37%*,i,
CC(C)[C@H](NC(=O)N1CCn2c1nc1ccccc12)C(=O)NCc1ccccc1Cl,i,i,i,i,i,.,.,.,.,.,.,
CN(C(=O)COC(=O)C1CCN(S(=O)(=O)c2ccc3c(c2)OCCO3)CC1)C1CCS(=O)(=O)C1 (stereo not given),i,i,i,i,i,.,.,.,.,.,.,
CCC(C(=O)OCC(=O)NC1CCS(=O)(=O)C1)c1ccccc1 (stereo not given),i,i,i,i,i,.,.,.,.,.,.,
CN1CCN(c2nc(-c3cccs3)nc3ccccc23)CC1,i,-8.2*,i,i,i,.,.,.,.,69%*,i,TRPC4 sel inh 2=32%*;TRPC4 spec=-28%*;HEK293 MPD ctr 2-1=i;HEK293 MPD ctr-1=-344%*
COc1ccc(OC)c(S(=O)(=O)NCC(c2ccc3c(c2)OCO3)N2CCOCC2)c1 (stereo not given),i,i,i,i,i,.,.,.,.,.,.,
Cc1cc(-c2ccc(/C=N/n3cnnc3)o2)c(C)c([N+](=O)[O-])c1,i,-6*,i,i,i,-221%*,71%*,-44%*,58%*,48%*,i,
N=c1c2c3c(sc2ncn1Nc1ccccc1)CCC3,i,-5.3*,i,i,i,i,i,-8.5%*,52%*,51%*,i,
COc1ccccc1N1CCN(C(=O)c2sc3ncnc(N4CCN(c5ccccn5)CC4)c3c2C)CC1,i,i,i,i,i,.,.,.,.,.,.,
CC1CC(C)CN(C(=S)Nc2ccc(SC(F)F)cc2)C1 (stereo not given),i,i,i,i,i,.,.,.,.,.,.,
O=C(O)c1cccc(NC(=O)c2ccc3c(c2)C(=O)N(C2CCCCC2)C3=O)c1,i,i,i,i,i,.,.,.,.,.,.,
COP(=O)(OC)c1nc(-c2ccc(C)cc2)oc1N1CCCCC1,i,i,i,i,i,.,.,.,.,.,.,
Cn1c(-c2ccc3c(c2)OCO3)cnc1NCc1cccc(Cl)c1,i,-7.9*,i,i,i,.,.,.,.,i,i,TRPC4 sel inh 2=46%*;TRPC4 spec=i;HEK293 MPD ctr 2-1=i;HEK293 MPD ctr-1=i
Cc1ccc(CNC(=O)c2cc3cc(Br)ccc3oc2=N)cc1,i,i,i,i,i,.,.,.,.,.,.,
O=C(COC(=O)C1CC1)Nc1ccc2c(c1)OCO2,i,i,i,i,i,.,.,.,.,.,.,
CCOC(=O)C1=C(COc2ccccc2)NC(=O)NC1c1ccc(Cl)cc1 (stereo not given),i,i,i,i,i,.,.,.,.,.,.,
COC(=O)c1sc2nc(-c3ccccc3)nc(N3CCN(C)CC3)c2c1C,i,-5.4*,i,i,i,-122%*,i,-29%*,i,i,i,
COc1cc(/C=N/n2cnnc2)ccc1OCC(=O)N1CCOCC1,i,-7.2*,i,i,i,-334%*,i,-54%*,44%*,46%*,i,
CCC(=O)Nc1cccc(-c2cnc3ccccc3n2)c1,i,-5.6*,i,i,i,i,i,i,i,i,i,
COc1ccc(NC(=O)CSCC(=O)N(C)CC(=O)Nc2ccc(Cl)c(C(F)(F)F)c2)cc1,i,i,i,i,i,.,.,.,.,.,.,
CN1CCN(CC(O)COc2ccc(Cl)cc2)CC1 (stereo not given),i,i,i,i,i,.,.,.,.,.,.,
COc1ccc(CN=CC2=C(O)CNC2=O)cc1,i,i,i,i,i,.,.,.,.,.,.,
c1ccc(-c2nc(N3CCNCC3)nc3ccccc23)cc1,i,-8*,i,18*,i,.,.,.,.,i,i,TRPC4 sel inh 2=40%*;TRPC4 spec=i;HEK293 MPD ctr 2-1=i;HEK293 MPD ctr-1=4.7%*
O=C1CC(c2ccc(Cl)c(Cl)c2)CC(O)=C1C=NCCN1CCNCC1 (stereo not given),i,-5.9*,i,i,i,i,i,9.5%*,i,i,.,
C=CCn1c(SCC(=O)Nc2ccc(O)cc2)nc2sc(CC)cc2c1=O,i,i,i,i,i,.,.,.,.,.,.,
O=C(c1cccs1)N1CCN(c2ncc(C(F)(F)F)cc2Cl)CC1,i,i,i,i,i,.,.,.,.,.,.,
CCOC(=O)C1(Cc2cccc(OC)c2)CCN(Cc2cccn2-c2nccs2)CC1,i,-6.5*,i,i,i,207%*,i,34%*,86%*,i,.,
CN1C=C/C(=C\c2cc[n+](C)c3ccccc23)c2ccccc21,i,-5.8*,i,i,i,-265%*,i,-27%*,32%*,i,i,
CCOC(=O)c1cc(S(=O)(=O)N2CCN(C3CCCCC3)CC2)cn1C,i,i,i,i,i,.,.,.,.,.,.,
